Assay outcomes from PubChem.
Only a selection was taken, and hits are over-represented in it overall.
Insulin prom act: TRM-6 insulin promoter activation; TRM-6 cells, insulin promoter eGFP reporter, imaging; plate-scaled: unstimulated 0, stimulated control 100; activation, % at 2 µM; actives 0.81% (n = 130,000);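 active = activation at 2 µM above a set limit, confirmed on inspection of the cell images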;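 also: share of cells whose green reporter signal exceeds an intensity cutoff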
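System – human fetal islet-derived TRM-6 cells with tamoxifen-inducible insulin promoter–eGFP reporter · Amount – 1,000 cells per well · Schedule – overnight tamoxifen, then two-day compound incubation at 37 °C · Detection – high-content imaging of fixed cells with Hoechst nuclear stain · Read-out – percent cells above green-intensity threshold, converted to percent activation versus plate controls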
The depositor's hits bear a star.

SMILES | Insulin prom act
O=C(OC1CCCCC1=O)c1ccc(S(=O)(=O)Nc2ccccc2)cc1 (stereo not given) | -9
CC(OC(=O)c1cc2sccc2n1C)C(=O)NCc1ccc(F)cc1 (stereo not given) | -8
O=C(CCSCCC(=O)NCCN1CCOCC1)NCCN1CCOCC1 | -7
COc1cc2c(cc1OC)C(CC#N)=NC(C)(C)C2 | 6
COc1cccc(CNC(=O)CCC2CCCN(Cc3cc4ccccc4o3)C2)c1 (stereo not given) | 104
COc1ccc(N(CC(=O)Nc2ccccc2SC)S(C)(=O)=O)cc1OC | 614*
Cc1cccnc1NC(=O)COc1ccc2oc3c(c2c1)CCCC3 | 433*
O=C(Nc1cccc(S(=O)(=O)N2CCOCC2)c1)[C@@H]1CCCN1S(=O)(=O)c1ccc(Cl)cc1 | 103
CCNC(=O)NC(=O)C(C)OC(=O)C1CCN(S(=O)(=O)c2ccccc2C(=O)OC)CC1 (stereo not given) | -7
O=C(NC(=S)NCc1ccccc1)c1cccnc1 | -7
Cc1cc(C(=O)CSc2nnc(N)s2)c(C)n1CCc1ccc(F)cc1 | 0
O=C(NCCc1ccccc1)c1oc2ccccc2c1COc1ccccc1 | 80*
COc1ccc(-c2sc(NC(C)=O)nc2-c2ccccc2)cc1 | -8
CCn1c(=O)n(CC)c2cc(S(N)(=O)=O)c(C)cc21 | 525*
Cc1c(Cl)c(-c2n[nH]c(=S)n2Cc2ccco2)nn1C | 8
CCOC(=O)/C(C#N)=C1/C=CN(Cc2ccccc2)C=N1 | -6
O=C(CO/N=C/c1cccc([N+](=O)[O-])c1)Nc1ccc2ccccc2c1 | 3
COc1cccc(-c2nn[nH]n2)c1O | -8
Nc1c(C(=O)Nc2nc3ccccc3s2)sc2nc(-c3cccs3)ccc12 | 196*
Cc1cc(C)c(S(=O)(=O)N2CCC(C(=O)NCc3ccc(Cl)cc3Cl)CC2)c(C)c1 | -6
Cc1sc2ncn(Cc3ccccc3F)c(=O)c2c1C | 0
O=C1N/C(=C/c2ccc(N3CCOCC3)cc2)C(=O)N1Cc1ccc(F)cc1 | -8
c1ccc(Oc2ccc(-c3ccnc4nc(N5CCOCC5)nn34)cc2)cc1 | -3
CC(C)(C)c1ccc(Cn2nc(CC(=O)O)c3ccccc3c2=O)cc1 | 272*
CCOc1ccc(CNC(=S)N/N=C\c2ccc([N+](=O)[O-])cc2)cc1 | 0
SMILES | Insulin prom act
CCOc1ccc(CCNC(=O)C2CCN(c3nn4c(=O)cc(C)nc4s3)CC2)cc1OCC | -8
CCC(C)N1C(=O)CCC1C(=O)O (stereo not given) | 0
COc1ccc(CCNC(=O)C2CCCN(c3nn4c(=O)cc(C)nc4s3)C2)cc1OC (stereo not given) | 3
COc1cccc(CNC(=O)CSc2ccc(-c3ccncc3)nn2)c1 | 0
COc1ccc(/C=N/NC(=O)CC2N=C(Cc3ccccc3)NNC2=O)cc1OC (stereo not given) | 7
COC(=O)c1cn(CC(=O)N2CCCCCC2)c2ccccc12 | 381
Cc1ccc(Cl)cc1NC(=S)NCCCSC1CCCCC1 | 9
O=C(CCCN1C(=O)c2cccc3cccc(c23)C1=O)N1CCc2ccccc2C1 | -6
COc1cccc(-c2nnc(SCC(N)=O)n2-c2ccc(Cl)cc2)c1 | 0
Cc1ccc2nc(C)cc(C(=O)OCC(=O)Nc3c(C)n(C)n(-c4ccccc4)c3=O)c2c1 | 0
COC(=O)C1=C(C)C(c2cccs2)NC(=O)N1C (stereo not given) | -3
Cc1cc([N+](=O)[O-])nn1CC(=O)NCc1ccco1 | 0
CCOC(=O)/C=c1\s/c(=C\c2ccc3cc(OC)ccc3c2)c(=O)n1CC(=O)NCc1ccc2c(c1)OCO2 | 335*
CCc1nc2ccccc2c2nc3ccccc3n12 | -6
CCc1nc(N)c(C#N)c(-c2cccc3ccccc23)c1C | 0
CCOc1cc(S(=O)(=O)Nc2ccccn2)ccc1F | 464*
O=C1c2ccccc2NC(c2ccccn2)N1c1ccccc1F (stereo not given) | -3
CCOC(=O)CC1C(=O)NCCN1Cc1ccc(OC)c(OC)c1 (stereo not given) | 154
CC1(C)Cc2ccccc2/C(=C/C(=O)N2CCCCCC2)N1 | 557*
Cn1c(=O)c(C(=O)NCC2CCCO2)c(O)c2ccccc21 (stereo not given) | 8
Fc1ccc(Cc2nnc(-c3cccs3)o2)cc1 | -62
O=C(CC1SC(=NCc2ccccc2)NC1=O)Nc1ccccc1 (stereo not given) | 108
COc1ccc(CNc2nc3nc(C)c(Cl)c(C)n3n2)cc1OC | 3
CN(C)C(=S)SCC(=O)Nc1ccc(Cl)cc1Cl | -3
CC(C)NC(=O)NC(=O)COC(=O)c1cccc(S(=O)(=O)N2CCCCC2)c1 | 0
SMILES | Insulin prom act
O=S(=O)(NCCSc1ccccn1)c1ccc(Br)cc1 | -7
Cc1cc(/C=C2/SC(=S)N(c3ccc([N+](=O)[O-])cc3)C2=O)c(C)n1-c1cccnc1 | 119
Cn1c(-c2cccs2)[n+](C)c2ccccc21 | 9
COc1cc(N2CCCC2)c(OC)cc1/C=C1/NC(=S)NC1=O | 154
COc1ccccc1CC(=O)Nc1cccc2c1CCCC2 | 8
CCOC(=O)c1nnn(-c2nonc2N)c1-c1ccc(F)cc1 | 0
COC(=O)C1=C(C)N(CCCC(=O)O)C(=O)NC1c1ccc(-c2ccccc2)cc1 (stereo not given) | 0
CCCCCCCCOC(=O)CCn1[nH]c(=O)c2ccccc2c1=O | 0
CCOC(=S)N/C(=N\S(=O)(=O)c1ccc(C)cc1)c1ccccc1 | -4
CC(c1ccccc1)n1cc(C(=O)NCc2cccnc2)nn1 (stereo not given) | 0
CC(C)(C)C(=O)NCCCc1ccccc1 | -3
Cc1cc(NC(=O)c2cc(S(=O)(=O)N3CCCCC3)ccc2C)n(-c2ccccn2)n1 | 0
O=C(CCS(=O)(=O)Cc1ccccc1)Nc1nc2c(s1)CCCC2 | 10
O=C1/C(=C/c2ccco2)CCc2ccccc21 | 0
O=C1c2ccccc2-c2onc3ccc(Oc4ccccc4)c1c23 | 400*
Cc1ccccc1NC(=O)COc1ccc(Br)cc1C | 431*
COC(=O)c1ccsc1-n1cc(C#N)c(=O)n(C)c1=O | 9
CCc1cccc(NC(=O)CCSCCC(=O)Nc2cccc(CC)c2)c1 | 90*
CN(C)C(=O)c1ccc(COc2ccccc2Br)o1 | 421*
CC(=O)Nc1cccc(OCC(O)Cn2cnc3ccccc32)c1 (stereo not given) | 9
CCn1c(SCC(=O)NCc2cccs2)nc2c1c(=O)n(C)c(=O)n2C | -9
CCOC(=O)C1=C(N)Oc2ccc3ccccc3c2C1c1cccnc1 (stereo not given) | 564*
Cc1ccc(CNC(=O)C(Cc2ccccc2)NS(=O)(=O)c2cccs2)cc1 (stereo not given) | 96*
O=C(NC(NC(=S)Nc1ccc(Cl)cc1Cl)C(Cl)(Cl)Cl)c1cccc([N+](=O)[O-])c1 (stereo not given) | -10
CN1CCN(S(=O)(=O)c2ccc(N(C)CC(=O)Nc3ccc(F)cc3)nc2)CC1 | -20
COc1ccc(C(=O)OCn2nnc3ccccc3c2=O)cc1[N+](=O)[O-] | -9
O=C(Nc1ccc(OCC(F)(F)C(F)F)cc1)c1ccncc1 | -6
Cc1ccc(CSc2nnc(-c3ccncc3)o2)c(C)c1 | 4
